# Laboratory results as given in ChEMBL document CHEMBL2021869, “Pharmacological evaluation of a novel cyclic phosphatidic acid derivative 3-S-cyclic phosphatidic acid (3-S-cPA)” (Bioorg Med Chem, 2012).
# Calls of active or inactive are those of the source. The rule behind the calls is not given here.
# What was measured:
# Autotaxin (Homo sapiens) = Autotaxin (Homo sapiens) (UniProt Q13822); assay: Inhibition of ATX-mediated human MDA-MB-231 cell migration at 10 uM after 8 hrs by Cyto Fluor spectrophotometry relative to lysophosphatidyl choline
# In short: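 Calcein-AM-stained MDA-MB-231 cells (4 × 10^5 cells/mL in DMEM with 0.1% fatty-acid-free BSA) placed in upper wells over 8-µm pore membranes; lower wells held 200 µM LPC plus 10 µM compound. Incubated 8 h at 37 °C; non-migrated cells wiped off, migrated-cell fluorescence read at 485/530 nm. Percent of LPC-only control; triplicate wells, ≥3 independent experiments.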
# Rattus norvegicus [1] = assay: Antinociceptive activity in Wistar rat assessed as somato-somatic C-reflex at 0.2 mg/kg, iv by electromyogram analysis relative to control; format: functional
# In short: (§1)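 Anesthetised adult male Wistar rats (310–370 g; pentobarbital 50 mg/kg ip); jugular vein catheter for iv dosing at 0.2 mg/kg, blood pressure and heart rate monitored, end-tidal CO2 kept near 3.0%. Reflex EMG evoked by single shocks, averaged over ~50 trials at 3-s intervals; response area expressed as percent of control size 0–15 min before injection; mean ± S.E.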
# [2] = Lipophilicity, Log P of the compound; format: physicochemical; settings: octanol/water
# Rattus norvegicus [3] = assay: (§2) Neuroprotective effect against transient cerebral ischemia-induced delayed neuronal death in Wistar rat hippocampal CA1 region assessed as decrease in GFAP accumulation at 180 ug/kg/5 days dosed through mini-osmotic pump measured after 5 days of occlusion for 8 mins by immunohistochemical staining relative to control; format: functional, organism-based
# In short: (§3)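 Male Wistar rats under halothane; compound (180 µg·kg−1·5 days−1) or 0.2% fatty-acid-free BSA vehicle given by subcutaneous pump implanted 35–60 min before ischemia. Vertebral arteries ligated, both carotids occluded 8 min at ~37.5 °C. On day 5, formalin perfusion and paraffin sections (6 µm) of hippocampal CA1 stained with HE or anti-GFAP.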
# Rattus norvegicus [4] = assay: Antinociceptive activity in Wistar rat assessed as reduction in somato-somatic C-reflex at 0.2 mg/kg, iv by electromyogram analysis relative to control; format: functional, organism-based; parameters: dose 0.2 mg/kg; in short: as §1
# Rattus norvegicus [5] = assay: Antinociceptive activity in Wistar rat assessed as reduction in A-reflex at 0.2 mg/kg, iv by electromyogram analysis relative to control; format: functional, organism-based; parameters: dose 0.2 mg/kg; in short: as §1
# Rattus norvegicus [6] = assay: as §2, with “reduction” for “decrease”, “pyknosis and shrinkage of cells” for “GFAP accumulation”, “hematoxylin/eosin based” for “immunohistochemical”; format: functional, organism-based; in short: as §3
# Autotaxin (Bos taurus) [7] = target: Autotaxin (Bos taurus) (UniProt A1A4K5); assay: Inhibition of ATX in fetal bovine serum using FS-3 as substrate at 0.1 to 10 uM after 2 hrs by fluorescence assay
# In short: (§4)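 ATX source: fetal bovine serum, mixed with compound in 0.1% BSA and 1 µM FS-3 in Tris-HCl pH 8.0 buffer (1 mM CaCl2, 1 mM MgCl2, 5 mM KCl, 140 mM NaCl). Fluorescence (485/530 nm) read before and after 2 h at 37 °C; pre-incubation value subtracted, normalized to vehicle as percent inhibition; triplicate wells, mean ± S.E.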
# Rattus norvegicus [8] = species: Rattus norvegicus; assay: Ratio of natural cPA effective dose to compound effective dose for antinociceptive activity in Wistar rat assessed as reduction in somato-somatic C-reflex; format: functional
# Autotaxin (Bos taurus) [9] = target: Autotaxin (Bos taurus) (UniProt A1A4K5); assay: Inhibition of ATX in fetal bovine serum using FS-3 as substrate at 10 uM after 2 hrs by fluorescence assay; in short: as §4
smiles,measurement,setting,value
CCCCCCCCCCCCCCCCCC(=O)OCC1CSP(=O)(O)O1 (racemic),inhibition,Autotaxin (Homo sapiens),> 40%
CCCCCCCC/C=C\CCCCCCCC(=O)OCC1CSP(=O)(O)O1 (racemic),inhibition,Autotaxin (Homo sapiens),> 40%
CCCCCC/C=C\CCCCCCCC(=O)OCC1CSP(=O)(O)O1.CCN(CC)CC (racemic),Activity,Rattus norvegicus [1],87%
same,logP,[2],5.96
same,Activity,Rattus norvegicus [3],Active
same,Activity,Rattus norvegicus [4],Active
same,Activity,Rattus norvegicus [5],inactive
same,inhibition,Autotaxin (Homo sapiens),> 40%
same,Activity,Rattus norvegicus [6],Active
CCCCCC/C=C\CCCCCCCC(=O)OC[C@H]1CSP(=O)(O)O1,inhibition,Autotaxin (Bos taurus) [7],Active
CCCCCC/C=C\CCCCCCCC(=O)OCC1COP(=O)([O-])C1.[Na+] (racemic),inhibition,Autotaxin (Bos taurus) [7],Active
same,Activity,Rattus norvegicus [1],83%
same,fold change (FC),Rattus norvegicus [8],10
CCCCCCCCCCCCCCCC(=O)OCC1CSP(=O)(O)O1 (racemic),inhibition,Autotaxin (Homo sapiens),> 40%
CCCCCC/C=C\CCCCCCCC(=O)OC[C@@H]1CSP(=O)(O)O1,inhibition,Autotaxin (Bos taurus) [9],40%
